Tests used:
[1] = Cytotoxicity against MDCK cells assessed reduction in cell viability after 48 hrs by MTT assay; format: cell-based, Canis lupus familiaris; conditions: dog, read-out: CTD50
In short: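 MDCK monolayers were grown in MEM with 5% fetal calf serum and washed with serum-free MEM. Compounds (5 mg/ml DMSO stock) were applied as twofold dilutions, 1000–4 microgram/ml in MEM, for 48 h at 37°C. After PBS washes, MTT (0,5 mg/ml) was added for 60 min at 37°C, 5% CO2. Formazan was dissolved in DMSO and read at 535 nm. CTD50 is the concentration cutting viability 50%.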

[2] = Selectivity index, ratio of CTD50 for MDCK cells to ED50 for Influenza A virus (A/California/07/09(H1N1)) pdm09; format: toxicity, cell-based; conditions: dog, read-out: Selectivity Index

CC(=O)c1c(O)c(C)c(O)c2c1OC1=Cc3c(c(C)nn3-c3ccccc3)C(=O)[C@@]12C
CC50 at 48 h [1]: 832 µM
selectivity ratio [2]: 12

CC(=O)c1c(O)c(C)c(O)c2c1OC1=Cc3c(c(C)nn3-c3ccccc3)C(=O)[C@]12C
CC50 at 48 h [1]: 565 µM
selectivity ratio [2]: 10

CC(=O)c1c(O)c(C)c(O)c2c1OC1=Cc3c(c(C)nn3-c3ccccc3)[C@@H](O)[C@@]12C
CC50 at 48 h [1]: 26.3 µM
selectivity ratio [2]: 11

CC(=O)c1c(O)c(C)c(O)c2c1OC1=CC(=O)/C(=C(/C)NCC(=O)O)C(=O)[C@@]12C
selectivity ratio [2]: 6

CC(=O)c1c(O)c(C)c(O)c2c1OC1=CC(=O)/C(=C(/C)NCC(=O)O)C(=O)[C@]12C
CC50 at 48 h [1]: 150 µM
selectivity ratio [2]: 14

CC(=O)c1c(O)c(C)c(O)c2c1OC1=CC(=O)/C(=C(/C)NCCC(=O)O)C(=O)[C@@]12C
CC50 at 48 h [1]: 147 µM
selectivity ratio [2]: 20.3

CC(=O)c1c(O)c(C)c(O)c2c1OC1=CC(=O)/C(=C(/C)NCCC(=O)O)C(=O)[C@]12C
CC50 at 48 h [1]: 145 µM
selectivity ratio [2]: 10

CC(=O)C1=C(O)C=C2O[C@]34O[C@@]3(C(C)=O)C(=O)C(C)=C(O)[C@]4(O)[C@@]2(C)C1=O
CC50 at 48 h [1]: 234 µM
selectivity ratio [2]: 22

CC(=O)c1c(O)c(C)c(O)c2c1OC1=CC(=O)/C(=C(/C)NCCCC(=O)O)C(=O)[C@@]12C
CC50 at 48 h [1]: 130 µM
selectivity ratio [2]: 3.7

CSCC[C@H](N/C(C)=C1\C(=O)C=C2Oc3c(C(C)=O)c(O)c(C)c(O)c3[C@@]2(C)C1=O)C(=O)O
CC50 at 48 h [1]: 21.1 µM
selectivity ratio [2]: 5

CC(=O)C1=C(O)C[C@H]2Oc3c(C(C)=O)c(O)c(C)c(O)c3[C@@]2(C)C1=O
CC50 at 48 h [1]: 14.5 µM
selectivity ratio [2]: 1.8

CC(=O)c1c(O)c(C)c(O)c2c1OC1=CC(=O)/C(=C(/C)N[C@@H](CC(C)C)C(=O)O)C(=O)[C@@]12C
CC50 at 48 h [1]: 13.1 µM
selectivity ratio [2]: 2

CC(=O)c1c(O)c(C)c(O)c2c1OC1=CC(=O)/C(=C(/C)N[C@H](CC(=O)O)CC(C)C)C(=O)[C@]12C
CC50 at 48 h [1]: 32.8 µM
selectivity ratio [2]: 5

CC(=O)c1c(O)c(C)c(O)c2c1OC1=CC(=O)/C(=C(/C)NCCCC(=O)O)C(=O)[C@]12C
CC50 at 48 h [1]: 83.9 µM
selectivity ratio [2]: 3

CC(=O)c1c(O)c(C)c(O)c2c1OC1=Cc3c(c(C)nn3-c3cccc(C(F)(F)F)c3)C(=O)[C@@]12C
CC50 at 48 h [1]: 1100 µM
selectivity ratio [2]: 16

CC(=O)c1c(O)c(C)c(O)c2c1OC1=Cc3c(c(C)nn3-c3ccccc3)[C@H](O)[C@]12C
CC50 at 48 h [1]: 47.8 µM
selectivity ratio [2]: 4

COc1c(C)c(O)c(C(=O)/C=C/c2ccccc2)c2c1[C@]1(C)C(=Cc3c(c(C)nn3-c3ccccc3)[C@H]1O)O2
CC50 at 48 h [1]: 36.5 µM
selectivity ratio [2]: 1.1

COc1c(C)c(O)c(C(=O)/C=C/c2ccc(Cl)cc2)c2c1[C@]1(C)C(=Cc3c(c(C)nn3-c3ccccc3)[C@H]1O)O2
CC50 at 48 h [1]: 253 µM
selectivity ratio [2]: 4.6

COc1ccccc1/C=C/C(=O)c1c(O)c(C)c(OC)c2c1OC1=Cc3c(c(C)nn3-c3ccccc3)[C@@H](O)[C@@]12C
CC50 at 48 h [1]: 909 µM
selectivity ratio [2]: 11

COc1ccc(/C=C/C(=O)c2c(O)c(C)c(OC)c3c2OC2=Cc4c(c(C)nn4-c4ccccc4)[C@@H](O)[C@@]23C)cc1OC
CC50 at 48 h [1]: 431 µM
selectivity ratio [2]: 12.5

COc1cccc(/C=C/C(=O)c2c(O)c(C)c(OC)c3c2OC2=Cc4c(c(C)nn4-c4ccccc4)[C@@H](O)[C@@]23C)c1OC
CC50 at 48 h [1]: 862 µM
selectivity ratio [2]: 17

COc1ccc(/C=C/C(=O)c2c(O)c(C)c(OC)c3c2OC2=Cc4c(c(C)nn4-c4ccccc4)[C@@H](O)[C@@]23C)c(OC)c1OC
CC50 at 48 h [1]: 279 µM
selectivity ratio [2]: 8.5

COc1cc(/C=C/C(=O)c2c(O)c(C)c(OC)c3c2OC2=Cc4c(c(C)nn4-c4ccccc4)[C@@H](O)[C@@]23C)cc(OC)c1OC
CC50 at 48 h [1]: 98.4 µM
selectivity ratio [2]: 12

COc1ccc(OC)c(/C=C/C(=O)c2c(O)c(C)c(OC)c3c2OC2=Cc4c(c(C)nn4-c4ccccc4)[C@@H](O)[C@@]23C)c1
CC50 at 48 h [1]: 517 µM
selectivity ratio [2]: 20

COc1ccc(/C=C/C(=O)c2c(O)c(C)c(OC)c3c2OC2=Cc4c(c(C)nn4-c4ccccc4)[C@@H](O)[C@@]23C)c(OC)c1
CC50 at 48 h [1]: 517 µM
selectivity ratio [2]: 20

COc1c(C)c(O)c(C(=O)/C=C/c2ccc(SC)cc2)c2c1[C@]1(C)C(=Cc3c(c(C)nn3-c3ccccc3)[C@H]1O)O2
CC50 at 48 h [1]: 530 µM
selectivity ratio [2]: 10

COc1cccc(/C=C/C(=O)c2c(O)c(C)c(OC)c3c2OC2=Cc4c(c(C)nn4-c4ccccc4)C(=O)[C@@]23C)c1OC
CC50 at 48 h [1]: 34.6 µM
selectivity ratio [2]: 4

COc1ccc(-c2cc(-c3c(O)c(C)c(OC)c4c3OC3=Cc5c(c(C)nn5-c5ccccc5)[C@@H](O)[C@@]34C)n[nH]2)cc1
CC50 at 48 h [1]: 1020 µM
selectivity ratio [2]: 10

COc1c(C)c(O)c(C(=O)/C=C/c2ccccc2)c2c1[C@@]1(C)C(=Cc3c(c(C)nn3-c3ccccc3)[C@@H]1O)O2
CC50 at 48 h [1]: 106 µM
selectivity ratio [2]: 1.7

COc1c(C)c(O)c(C(=O)/C=C/c2ccc(Cl)cc2)c2c1[C@@]1(C)C(=Cc3c(c(C)nn3-c3ccccc3)[C@@H]1O)O2
CC50 at 48 h [1]: 116 µM
selectivity ratio [2]: 1.5

COc1ccccc1/C=C/C(=O)c1c(O)c(C)c(OC)c2c1OC1=Cc3c(c(C)nn3-c3ccccc3)[C@H](O)[C@]12C
CC50 at 48 h [1]: 909 µM
selectivity ratio [2]: 14

COc1cccc(/C=C/C(=O)c2c(O)c(C)c(OC)c3c2OC2=Cc4c(c(C)nn4-c4ccccc4)[C@H](O)[C@]23C)c1OC
CC50 at 48 h [1]: 862 µM
selectivity ratio [2]: 11.3

CC(=O)C1=C(O)C=C2Oc3c4c(c(C)c(O)c3[C@]2(C)C1=O)OCC4=O
CC50 at 48 h [1]: 132 µM
selectivity ratio [2]: 2

CC(=O)C1=C(O)C=C2Oc3c4c(c(C)c(O)c3[C@@]2(C)C1=O)OCC4=O
CC50 at 48 h [1]: 117 µM
selectivity ratio [2]: 1.8

COc1ccccc1/C=C1\Oc2c(C)c(O)c3c(c2C1=O)OC1=CC(O)=C(C(C)=O)C(=O)[C@@]13C
CC50 at 48 h [1]: 32.6 µM
selectivity ratio [2]: 6.8

CC(=O)C1=C(O)C=C2Oc3c4c(c(C)c(O)c3[C@@]2(C)C1=O)O/C(=C\c1ccc(Br)cc1)C4=O
CC50 at 48 h [1]: 39.4 µM
selectivity ratio [2]: 8.3

CC(=O)C1=C(O)C=C2Oc3c4c(c(C)c(O)c3[C@@]2(C)C1=O)O/C(=C\c1ccncc1)C4=O
CC50 at 48 h [1]: 46.4 µM
selectivity ratio [2]: 6.1

CC(=O)C1=C(O)C=C2Oc3c4c(c(C)c(O)c3[C@@]2(C)C1=O)O/C(=C\c1cccnc1)C4=O
CC50 at 48 h [1]: 53.4 µM
selectivity ratio [2]: 7.7

CC(=O)C1=C(O)C=C2Oc3c(C(=O)CSc4nc5ccccc5s4)c(O)c(C)c(O)c3[C@@]2(C)C1=O
CC50 at 48 h [1]: 58.9 µM
selectivity ratio [2]: 2

CC(=O)C1=C(O)C=C2Oc3c(C(=O)CSc4nc5ccccc5o4)c(O)c(C)c(O)c3[C@@]2(C)C1=O
CC50 at 48 h [1]: 2 µM
selectivity ratio [2]: 1

CC(=O)C1=C(O)C=C2Oc3c(C(=O)CSCc4ccccc4)c(O)c(C)c(O)c3[C@@]2(C)C1=O
CC50 at 48 h [1]: 6.4 µM
selectivity ratio [2]: 3

CC(=O)C1=C(O)C=C2Oc3c(C(=O)CSCc4ccc(C)cc4)c(O)c(C)c(O)c3[C@@]2(C)C1=O
CC50 at 48 h [1]: 2.1 µM
selectivity ratio [2]: 1

CC(=O)C1=C(O)C=C2Oc3c(C(=O)CSCc4ncccc4C(=O)O)c(O)c(C)c(O)c3[C@@]2(C)C1=O
CC50 at 48 h [1]: 177 µM
selectivity ratio [2]: 3.1

COc1c(C)c(O)c2c(c1C(=O)CSC1=NCCS1)OC1=CC(O)=C(C(C)=O)C(=O)[C@@]12C
CC50 at 48 h [1]: 105 µM
selectivity ratio [2]: 7.1

COc1ccc2[nH]c(SCC(=O)c3c(OC)c(C)c(O)c4c3OC3=CC(O)=C(C(C)=O)C(=O)[C@@]34C)nc2c1
CC50 at 48 h [1]: 560 µM
selectivity ratio [2]: 23.1

COc1c(C)c(O)c2c(c1C(=O)CSc1nc3ccccc3o1)OC1=CC(O)=C(C(C)=O)C(=O)[C@]12C
CC50 at 48 h [1]: 178 µM
selectivity ratio [2]: 7.5

COc1c(C)c(O)c2c(c1C(=O)CSCCC(=O)O)OC1=CC(O)=C(C(C)=O)C(=O)[C@@]12C
CC50 at 48 h [1]: 938 µM
selectivity ratio [2]: 5.8

CC(=O)C1=C(O)C=C2Oc3c(C(C)=O)c(OC(F)(Cl)C(F)F)c(C)c(O)c3[C@@]2(C)C1=O (some centres undefined)
CC50 at 48 h [1]: 100 µM
selectivity ratio [2]: 14

CC(=O)C1=C(O)C=C2Oc3c(C(C)=O)c(OC(=O)c4ccccc4Br)c(C)c(OC(=O)c4ccccc4Br)c3[C@@]2(C)C1=O
CC50 at 48 h [1]: 31.1 µM
selectivity ratio [2]: 4

CC(=O)C1=C(O)C=C2O[C@@]34O[C@]3(C(C)=O)C(=O)C(C)=C(O)[C@@]4(O)[C@]2(C)C1=O
CC50 at 48 h [1]: 152 µM
selectivity ratio [2]: 5.3

CC(=O)[C@@]12O[C@@]13OC1=Cc4c(c(C)nn4-c4ccccc4)C(=O)[C@]1(C)[C@@]3(O)C(O)=C(C)C2=O
CC50 at 48 h [1]: 67 µM
selectivity ratio [2]: 5

COc1c(C)c(O)c(C(C)=O)c2c1[C@]1(C)C(=Cc3c(c(C)nn3-c3ccccc3)CC13CO3)O2 (single isomer, unassigned; (+))
CC50 at 48 h [1]: 681 µM
selectivity ratio [2]: 2.6

COc1c(C)c(O)c(C(=O)/C=C/c2ccccc2)c2c1[C@]1(C)C(=Cc3c(c(C)nn3-c3ccccc3)CC13CO3)O2 (single isomer, unassigned; (+))
CC50 at 48 h [1]: 18.3 µM
selectivity ratio [2]: 3.3

CC(=O)C1=C(O)C=C2Oc3c(C(C)=O)c(O)c(C)c(O)c3[C@@]2(C)C1=O [(+)-USNIC ACID]
CC50 at 48 h [1]: 424 µM
selectivity ratio [2]: 8.2

CC(=O)C1=C(O)C=C2Oc3c(C(C)=O)c(O)c(C)c(O)c3[C@]2(C)C1=O [(-)-USNIC ACID]
CC50 at 48 h [1]: 134 µM
selectivity ratio [2]: 10.2

— ChEMBL document CHEMBL3352088, “Novel derivatives of usnic acid effectively inhibiting reproduction of influenza A virus” (Bioorg Med Chem, 2014)
